In ChEMBL document CHEMBL1641579, “Synthesis and biological evaluation of 7-substituted-1-(3-bromophenylamino)isoquinoline-4-carbonitriles as inhibitors of myosin light chain kinase and epidermal growth factor receptor” (Bioorg Med Chem, 2011) one finds IC50 and Activity data, which are given here for three molecules.

Test [1] deals with Myosin light chain kinase, smooth muscle (Homo sapiens, UniProt Q15746). Briefly: Inhibition of MLCK by HTRF assay. For orientation: In TR-FRET formats the signal depends on donor and acceptor labels being close together.
In test [2] the target is Serine/threonine-protein kinase pim-3 (Homo sapiens) (UniProt Q86V86). Put plainly: Inhibition of PIM3 assessed as residual activity at 10 uM. A digest of the protocol:
(§1)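 Panel screen by radioactive kinase assay at a single inhibitor concentration. Score is the percent activity remaining relative to DMSO controls (100%).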

In test [3] the target is T1, Serine/threonine-protein kinase BRSK1 (Homo sapiens) (UniProt Q8TDC3).
T1 sequence (whole entry): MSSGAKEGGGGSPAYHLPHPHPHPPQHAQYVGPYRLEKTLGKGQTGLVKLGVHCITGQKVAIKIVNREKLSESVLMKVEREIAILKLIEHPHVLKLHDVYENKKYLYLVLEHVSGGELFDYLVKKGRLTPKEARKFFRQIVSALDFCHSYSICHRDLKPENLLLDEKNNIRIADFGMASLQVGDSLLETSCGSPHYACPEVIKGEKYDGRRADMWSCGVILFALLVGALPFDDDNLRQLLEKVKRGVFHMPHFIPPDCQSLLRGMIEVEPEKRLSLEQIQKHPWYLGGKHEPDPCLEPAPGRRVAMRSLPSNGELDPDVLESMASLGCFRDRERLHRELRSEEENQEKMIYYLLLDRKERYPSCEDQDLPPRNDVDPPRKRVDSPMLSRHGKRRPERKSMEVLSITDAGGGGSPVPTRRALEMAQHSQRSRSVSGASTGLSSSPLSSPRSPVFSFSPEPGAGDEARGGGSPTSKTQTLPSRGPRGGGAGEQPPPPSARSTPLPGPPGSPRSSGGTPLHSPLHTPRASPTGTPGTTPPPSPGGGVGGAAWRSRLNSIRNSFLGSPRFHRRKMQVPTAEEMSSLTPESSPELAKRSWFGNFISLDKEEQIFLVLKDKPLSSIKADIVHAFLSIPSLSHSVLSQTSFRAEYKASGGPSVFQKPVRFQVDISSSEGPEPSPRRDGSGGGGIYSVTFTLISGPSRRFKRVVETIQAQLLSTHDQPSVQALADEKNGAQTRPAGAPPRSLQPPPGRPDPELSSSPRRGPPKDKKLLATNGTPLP
Put plainly: Inhibition of BRSK1 assessed as residual activity at 10 uM. A digest of the protocol: (§2)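 Kinase panel screen run as a radioactive activity assay at single compound concentration. Score reported as percent activity remaining relative to DMSO controls (100%).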

Test [4] deals with Tyrosine-protein kinase BTK (Homo sapiens) (UniProt Q06187). Put plainly: Inhibition of BTK assessed as residual activity at 10 uM. A digest of the protocol: as §2
The target in test [5] is T2, Mitogen-activated protein kinase 15 (Homo sapiens) (UniProt Q8TD08).
T2 sequence (whole entry): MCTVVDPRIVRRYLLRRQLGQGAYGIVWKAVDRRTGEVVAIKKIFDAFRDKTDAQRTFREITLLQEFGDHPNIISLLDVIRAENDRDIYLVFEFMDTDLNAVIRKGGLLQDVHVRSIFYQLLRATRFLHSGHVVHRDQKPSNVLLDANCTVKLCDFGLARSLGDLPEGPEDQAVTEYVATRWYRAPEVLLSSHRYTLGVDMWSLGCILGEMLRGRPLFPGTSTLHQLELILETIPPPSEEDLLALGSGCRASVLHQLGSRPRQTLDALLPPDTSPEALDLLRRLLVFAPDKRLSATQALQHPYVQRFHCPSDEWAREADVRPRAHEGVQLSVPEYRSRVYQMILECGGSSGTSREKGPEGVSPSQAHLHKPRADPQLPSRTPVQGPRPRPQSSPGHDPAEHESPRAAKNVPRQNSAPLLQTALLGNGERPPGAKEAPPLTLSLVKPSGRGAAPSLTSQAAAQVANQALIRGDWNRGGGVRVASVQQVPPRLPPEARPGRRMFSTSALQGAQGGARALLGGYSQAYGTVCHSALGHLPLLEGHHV
Put plainly: Inhibition of ERK8 assessed as residual activity at 10 uM. A digest of the protocol: as §2

Test [6] deals with T3, NUAK family SNF1-like kinase 1 (Homo sapiens) (UniProt O60285).
T3 sequence (whole entry): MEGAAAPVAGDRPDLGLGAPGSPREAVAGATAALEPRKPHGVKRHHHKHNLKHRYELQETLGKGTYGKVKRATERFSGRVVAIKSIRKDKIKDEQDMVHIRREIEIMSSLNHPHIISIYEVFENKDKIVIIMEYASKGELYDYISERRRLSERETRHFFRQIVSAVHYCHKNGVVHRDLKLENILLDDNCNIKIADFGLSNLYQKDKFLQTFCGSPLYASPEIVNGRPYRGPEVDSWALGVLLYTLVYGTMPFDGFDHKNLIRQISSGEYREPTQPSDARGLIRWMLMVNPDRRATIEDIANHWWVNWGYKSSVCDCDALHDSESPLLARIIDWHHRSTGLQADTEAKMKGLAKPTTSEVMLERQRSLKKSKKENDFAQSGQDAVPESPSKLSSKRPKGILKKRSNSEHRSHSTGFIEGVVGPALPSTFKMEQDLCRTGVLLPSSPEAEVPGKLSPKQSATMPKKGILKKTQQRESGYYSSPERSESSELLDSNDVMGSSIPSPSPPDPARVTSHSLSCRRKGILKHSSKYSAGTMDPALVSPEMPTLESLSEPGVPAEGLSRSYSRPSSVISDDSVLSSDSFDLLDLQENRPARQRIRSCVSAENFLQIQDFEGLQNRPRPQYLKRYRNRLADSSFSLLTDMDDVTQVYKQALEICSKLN
Briefly: Inhibition of NUAK1 assessed as residual activity at 10 uM. A digest of the protocol: as §1

Test [7] concerns the target T4, Mitogen-activated protein kinase 13 (Homo sapiens) (UniProt O15264).
T4 sequence (whole entry): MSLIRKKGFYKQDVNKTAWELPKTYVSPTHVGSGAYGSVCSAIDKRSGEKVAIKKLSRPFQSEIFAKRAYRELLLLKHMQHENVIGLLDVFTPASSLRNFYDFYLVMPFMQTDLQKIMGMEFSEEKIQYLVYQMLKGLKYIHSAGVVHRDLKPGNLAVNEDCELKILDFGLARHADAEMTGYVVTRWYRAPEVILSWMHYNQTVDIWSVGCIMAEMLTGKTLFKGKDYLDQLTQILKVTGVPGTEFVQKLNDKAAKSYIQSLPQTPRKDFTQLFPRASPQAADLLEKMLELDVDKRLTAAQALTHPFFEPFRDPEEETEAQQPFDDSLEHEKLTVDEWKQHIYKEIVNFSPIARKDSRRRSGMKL
Briefly: Inhibition of P38delta assessed as residual activity at 10 uM. A digest of the protocol:
as §1

Each structure is given as a SMILES string.

Chain of Myosin light chain kinase, smooth muscle (Q15746 whole entry): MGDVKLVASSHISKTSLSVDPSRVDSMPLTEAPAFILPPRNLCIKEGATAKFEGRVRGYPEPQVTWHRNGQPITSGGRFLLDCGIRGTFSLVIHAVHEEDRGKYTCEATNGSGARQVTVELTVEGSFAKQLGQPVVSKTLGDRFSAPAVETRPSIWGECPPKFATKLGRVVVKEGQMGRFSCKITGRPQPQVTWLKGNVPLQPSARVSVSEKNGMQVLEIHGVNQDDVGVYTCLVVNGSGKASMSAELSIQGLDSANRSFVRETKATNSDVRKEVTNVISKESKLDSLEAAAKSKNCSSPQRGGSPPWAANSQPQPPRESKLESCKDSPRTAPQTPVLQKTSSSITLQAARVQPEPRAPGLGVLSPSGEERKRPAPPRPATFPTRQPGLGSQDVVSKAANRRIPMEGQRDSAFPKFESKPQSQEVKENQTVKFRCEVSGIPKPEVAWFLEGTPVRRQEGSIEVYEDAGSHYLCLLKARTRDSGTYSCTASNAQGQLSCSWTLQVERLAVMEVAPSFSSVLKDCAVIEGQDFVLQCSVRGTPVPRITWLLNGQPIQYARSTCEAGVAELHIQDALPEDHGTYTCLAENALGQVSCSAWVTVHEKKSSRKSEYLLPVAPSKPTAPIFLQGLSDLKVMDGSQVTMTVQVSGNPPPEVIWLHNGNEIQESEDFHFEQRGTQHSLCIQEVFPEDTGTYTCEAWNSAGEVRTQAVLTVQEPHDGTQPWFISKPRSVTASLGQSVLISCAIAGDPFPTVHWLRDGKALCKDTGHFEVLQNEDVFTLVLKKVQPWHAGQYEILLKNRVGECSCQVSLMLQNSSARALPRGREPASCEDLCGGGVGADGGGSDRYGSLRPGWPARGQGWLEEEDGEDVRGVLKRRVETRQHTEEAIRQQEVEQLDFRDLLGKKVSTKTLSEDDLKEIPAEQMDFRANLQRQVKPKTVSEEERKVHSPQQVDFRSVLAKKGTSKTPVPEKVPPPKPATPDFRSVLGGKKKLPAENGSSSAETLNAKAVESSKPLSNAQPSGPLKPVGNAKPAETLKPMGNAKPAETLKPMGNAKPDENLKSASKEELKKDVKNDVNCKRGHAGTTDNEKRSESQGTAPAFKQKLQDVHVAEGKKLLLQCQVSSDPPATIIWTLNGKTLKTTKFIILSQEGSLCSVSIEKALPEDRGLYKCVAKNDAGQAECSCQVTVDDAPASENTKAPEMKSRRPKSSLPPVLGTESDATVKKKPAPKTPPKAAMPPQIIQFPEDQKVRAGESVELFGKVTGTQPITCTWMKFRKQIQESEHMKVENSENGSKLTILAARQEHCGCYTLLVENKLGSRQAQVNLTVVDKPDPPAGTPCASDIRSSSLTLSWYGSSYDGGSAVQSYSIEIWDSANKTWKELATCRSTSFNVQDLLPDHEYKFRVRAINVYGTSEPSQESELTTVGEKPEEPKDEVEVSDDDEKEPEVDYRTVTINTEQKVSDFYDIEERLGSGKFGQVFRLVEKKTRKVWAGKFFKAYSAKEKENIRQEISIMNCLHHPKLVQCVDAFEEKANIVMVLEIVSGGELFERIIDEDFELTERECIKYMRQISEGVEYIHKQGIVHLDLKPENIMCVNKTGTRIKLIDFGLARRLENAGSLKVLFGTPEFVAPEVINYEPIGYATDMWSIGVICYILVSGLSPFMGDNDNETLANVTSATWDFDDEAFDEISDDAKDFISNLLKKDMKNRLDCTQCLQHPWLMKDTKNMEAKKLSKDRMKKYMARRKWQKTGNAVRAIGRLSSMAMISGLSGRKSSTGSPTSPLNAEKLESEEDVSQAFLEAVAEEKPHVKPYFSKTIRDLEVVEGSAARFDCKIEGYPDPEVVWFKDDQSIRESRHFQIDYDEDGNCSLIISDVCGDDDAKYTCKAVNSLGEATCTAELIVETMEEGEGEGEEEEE
Chain of Tyrosine-protein kinase BTK (Homo sapiens) (Q06187 whole entry): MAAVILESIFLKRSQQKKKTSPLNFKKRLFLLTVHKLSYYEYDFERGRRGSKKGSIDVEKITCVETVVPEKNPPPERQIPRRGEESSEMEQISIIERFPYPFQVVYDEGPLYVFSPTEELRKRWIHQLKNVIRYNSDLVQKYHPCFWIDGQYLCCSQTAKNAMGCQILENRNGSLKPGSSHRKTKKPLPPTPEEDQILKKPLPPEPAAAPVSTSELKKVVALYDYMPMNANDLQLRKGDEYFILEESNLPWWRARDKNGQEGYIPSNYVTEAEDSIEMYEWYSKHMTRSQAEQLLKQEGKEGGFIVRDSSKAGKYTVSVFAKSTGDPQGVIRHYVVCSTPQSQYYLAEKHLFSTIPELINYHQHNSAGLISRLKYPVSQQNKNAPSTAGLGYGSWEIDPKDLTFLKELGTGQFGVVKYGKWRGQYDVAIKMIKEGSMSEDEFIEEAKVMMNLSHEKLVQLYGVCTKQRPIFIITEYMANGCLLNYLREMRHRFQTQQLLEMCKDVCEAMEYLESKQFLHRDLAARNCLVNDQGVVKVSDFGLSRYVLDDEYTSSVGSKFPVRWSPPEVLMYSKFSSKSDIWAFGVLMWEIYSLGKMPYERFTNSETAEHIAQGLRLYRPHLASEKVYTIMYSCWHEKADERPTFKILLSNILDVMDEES

For orientation: IC50 means the concentration that gives 50% inhibition. Low values mean higher potency, high ones lower potency. `CN1CCN(CCC(=O)Nc2ccc3c(C#N)cnc(Nc4cccc(Br)c4)c3c2)CC1`: in test [1], the 50% inhibitory concentration (IC50) is 8.7 µM. In addition, the Activity is 68% in test [2]; 89% in test [3]; 76% in test [4]; 72% in test [5]; 94% in test [6]; 77% in test [7].
In test [1], `CN(C)CCCC(=O)Nc1ccc2c(C#N)cnc(Nc3cccc(Br)c3)c2c1` registered an IC50 of 25.1 µM. In addition, the Activity in test [2] came to 46%; in test [3], 66%; in test [4] it was 72%; in test [5], 75%; in test [6], 86%; in test [7], 94%.
Regarding `CN(C)C/C=C/C(=O)Nc1ccc2c(C#N)cnc(Nc3cccc(Br)c3)c2c1`, in test [1], it took 23.6 µM to reach half-maximal inhibition (IC50). Also, the Activity was found to be 59% in test [2]; 95% in test [3]; 52% in test [4]; 78% in test [5]; 100% in test [6]; 86% in test [7].
